The source of these data is ChEMBL document CHEMBL2034856, “Synthesis and evaluation of 11β-(4-substituted phenyl) estradiol analogs: transition from estrogen receptor agonists to antagonists” (Bioorg Med Chem, 2012).

For experiment [1], the target named is T1, Estrogen receptor (Bos taurus) (UniProt P49884).
T1 sequence (whole entry): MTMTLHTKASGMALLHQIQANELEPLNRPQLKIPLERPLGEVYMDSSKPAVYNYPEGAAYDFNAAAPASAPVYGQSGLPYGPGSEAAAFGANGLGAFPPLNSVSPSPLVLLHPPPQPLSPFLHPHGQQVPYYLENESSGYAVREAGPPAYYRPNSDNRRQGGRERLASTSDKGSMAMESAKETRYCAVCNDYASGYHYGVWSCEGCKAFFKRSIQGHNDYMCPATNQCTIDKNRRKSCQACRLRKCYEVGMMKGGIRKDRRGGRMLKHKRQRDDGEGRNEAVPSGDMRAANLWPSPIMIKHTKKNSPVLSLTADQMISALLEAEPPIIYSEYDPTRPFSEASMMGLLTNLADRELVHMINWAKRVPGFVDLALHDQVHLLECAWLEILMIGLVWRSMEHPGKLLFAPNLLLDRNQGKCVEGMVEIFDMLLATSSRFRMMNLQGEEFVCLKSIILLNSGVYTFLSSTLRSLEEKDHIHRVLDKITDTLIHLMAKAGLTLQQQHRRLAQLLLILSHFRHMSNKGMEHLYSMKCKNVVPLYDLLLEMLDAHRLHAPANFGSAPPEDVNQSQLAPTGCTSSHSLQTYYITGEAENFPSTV
The experiment is described as follows: Displacement of [3H]estradiol from calf cytosolic ER relative to estradiol. (In general: Displacement assays read how much labelled ligand stays bound in the presence of the test substance.)

The target in experiment [2] is T2, Estrogen receptor (Homo sapiens) (UniProt P03372).
T2 sequence (whole entry): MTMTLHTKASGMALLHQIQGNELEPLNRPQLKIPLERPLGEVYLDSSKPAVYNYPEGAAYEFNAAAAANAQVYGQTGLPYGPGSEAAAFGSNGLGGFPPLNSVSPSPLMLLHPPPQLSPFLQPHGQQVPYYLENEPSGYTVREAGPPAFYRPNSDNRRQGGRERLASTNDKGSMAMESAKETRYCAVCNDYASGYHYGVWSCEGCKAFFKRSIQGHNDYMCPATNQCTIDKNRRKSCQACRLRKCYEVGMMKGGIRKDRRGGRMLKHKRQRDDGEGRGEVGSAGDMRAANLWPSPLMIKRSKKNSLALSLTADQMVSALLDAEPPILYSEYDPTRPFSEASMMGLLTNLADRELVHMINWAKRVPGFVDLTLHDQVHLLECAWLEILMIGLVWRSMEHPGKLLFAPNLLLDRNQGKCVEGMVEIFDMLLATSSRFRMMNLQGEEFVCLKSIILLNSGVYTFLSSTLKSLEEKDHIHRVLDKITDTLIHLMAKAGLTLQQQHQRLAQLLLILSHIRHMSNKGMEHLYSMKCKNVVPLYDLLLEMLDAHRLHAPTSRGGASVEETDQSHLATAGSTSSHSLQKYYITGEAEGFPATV
The experiment is described as follows: Mixed agonist and antagonist activity at Estrogen receptor expressed in human Ishikawa cells assessed as induction of alkaline phosphatase after 3 days by spectrophotometry relative to estradiol. In kind it is functional, cell-based. Also noted: scale not given: the % may be the effect or the level left. The procedure, abridged:
(§1)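 Ishikawa endometrial adenocarcinoma cells were grown in phenol red-free medium with charcoal-stripped bovine serum, with steroids across at least 6 orders of magnitude, for 3 days. Cells were then washed and freeze-thawed, and alkaline phosphatase was read kinetically as p-nitrophenol at 405 nm from 5 mM p-nitrophenyl phosphate at pH 9.8. RSA is the ratio of 1/EC50 versus E2 ×100, from curve fitting. At least 3 experiments were run in duplicate.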

The next experiment deals with T3, Estrogen receptor (Homo sapiens, UniProt P03372).
T3 sequence (P03372 whole entry): T2 sequence (whole entry)
The experiment is described as follows: Antagonist activity at Estrogen receptor expressed in human Ishikawa cells assessed as inhibition of estradiol-induced increase in alkaline phosphatase after 3 days by spectrophotometry. In kind it is functional, cell-based. The procedure, abridged: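 Ishikawa cells were grown in phenol red-free, charcoal-stripped bovine serum medium. Compounds at 10−6 to 10−12 M were tested against 10−9 M E2 for 3 days. Ki came from curve fitting. At least 3 experiments were run in duplicate.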

Experiment [3] addresses Estrogen receptor beta (Homo sapiens) (UniProt Q92731). The experiment is described as follows: Displacement of [3H]estradiol from human ERbeta LBD expressed in Escherichia coli.
Experiment [4] has as its target T2, Estrogen receptor (Homo sapiens). The experiment is described as follows: Agonist activity at Estrogen receptor expressed in human Ishikawa cells assessed as induction of alkaline phosphatase after 3 days by spectrophotometry relative to estradiol. In kind it is functional, cell-based. The procedure, abridged:
as §1

Estrogen receptor beta (Homo sapiens), sequence (Q92731 whole entry, the tested form may be a part): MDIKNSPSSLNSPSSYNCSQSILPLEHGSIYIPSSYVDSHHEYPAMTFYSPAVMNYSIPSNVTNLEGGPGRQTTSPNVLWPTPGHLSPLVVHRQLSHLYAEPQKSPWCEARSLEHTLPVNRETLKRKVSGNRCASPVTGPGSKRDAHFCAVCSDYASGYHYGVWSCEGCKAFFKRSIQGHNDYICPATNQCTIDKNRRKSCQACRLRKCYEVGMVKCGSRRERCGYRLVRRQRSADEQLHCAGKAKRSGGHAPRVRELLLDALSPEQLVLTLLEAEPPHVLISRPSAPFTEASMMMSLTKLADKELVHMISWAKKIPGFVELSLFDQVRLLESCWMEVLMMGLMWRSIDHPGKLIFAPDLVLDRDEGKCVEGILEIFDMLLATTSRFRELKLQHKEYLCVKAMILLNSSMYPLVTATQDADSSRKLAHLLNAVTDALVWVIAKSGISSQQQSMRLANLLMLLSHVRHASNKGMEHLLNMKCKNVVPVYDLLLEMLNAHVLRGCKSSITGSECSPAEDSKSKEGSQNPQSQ

Turning to `N#CC(=C(c1ccc(O)cc1)c1ccc(O)cc1)c1ccc(O)cc1`, the RBA in experiment [1] came out at 166%.
In the case of `COc1ccc(/C(=C(/C#N)c2ccc(O)cc2)c2ccc(O)cc2)cc1`, the RBA in experiment [1] is 17%.
For the molecule `COc1ccc([C@H]2C[C@]3(C)[C@@H](O)CC[C@H]3[C@@H]3CCc4cc(O)ccc4[C@H]32)cc1`, in experiment [2], the Activity is 35%.
Turning to `C[C@]12C[C@H](c3ccc(OCCCCCS(=O)(=O)C(F)(F)C(F)(F)F)cc3)[C@@H]3c4ccc(O)cc4CC[C@H]3[C@@H]1CC[C@@H]2O`, the Ki at Estrogen receptor turned out to be 5.3 nM. The same molecule showed an RBA in experiment [3] of 27%.
As to `C=C[C@H]1C[C@]2(C)[C@@H](O)CC[C@H]2[C@@H]2CCc3cc(O)ccc3[C@H]21`, the RSA in experiment [4] came out at 70%.
Regarding `CN(C)CCOc1ccc([C@H]2C[C@]3(C)[C@@H](O)CC[C@H]3[C@@H]3CCc4cc(O)ccc4[C@H]32)cc1`, the RBA in experiment [3] is 17%.
For the molecule `CO[C@H]1C[C@]2(C)[C@@H](O)CC[C@H]2[C@@H]2CCc3cc(O)ccc3[C@H]21`, the RSA in experiment [4] turned out to be 76%.
`C[C@]12C[C@H](c3ccc(O)cc3)[C@@H]3c4ccc(O)cc4CC[C@H]3[C@@H]1CC[C@@H]2O`: the RSA in experiment [4] was 17%. The RBA in experiment [3] amounted to 41%.
For the molecule `C[C@]12C[C@H](c3ccc(OCCOCCOCCn4cc(CNC5=CC(=O)c6ccccc6C5=O)nn4)cc3)[C@@H]3c4ccc(O)cc4CC[C@H]3[C@@H]1CC[C@@H]2O`, the Ki at Estrogen receptor stood at 1.1 nM.

As usually defined, the Ki is a measure of affinity in units of concentration, obtained from inhibition or displacement.
